IC50 and Activity data for 29 compounds are collected here from ChEMBL document CHEMBL1152701, “Design, synthesis and biological evaluation of novel dual inhibitors of acetylcholinesterase and beta-secretase” (Bioorg Med Chem, 2009).

For orientation: pIC50 means the negative decadic logarithm of the IC50, by convention in mol/L.

pIC50: −log10 of the molar value. The source made the active and inactive calls. The calls are words filed in the database; no cut-off is given here.

T1 sequence (P56817 whole entry): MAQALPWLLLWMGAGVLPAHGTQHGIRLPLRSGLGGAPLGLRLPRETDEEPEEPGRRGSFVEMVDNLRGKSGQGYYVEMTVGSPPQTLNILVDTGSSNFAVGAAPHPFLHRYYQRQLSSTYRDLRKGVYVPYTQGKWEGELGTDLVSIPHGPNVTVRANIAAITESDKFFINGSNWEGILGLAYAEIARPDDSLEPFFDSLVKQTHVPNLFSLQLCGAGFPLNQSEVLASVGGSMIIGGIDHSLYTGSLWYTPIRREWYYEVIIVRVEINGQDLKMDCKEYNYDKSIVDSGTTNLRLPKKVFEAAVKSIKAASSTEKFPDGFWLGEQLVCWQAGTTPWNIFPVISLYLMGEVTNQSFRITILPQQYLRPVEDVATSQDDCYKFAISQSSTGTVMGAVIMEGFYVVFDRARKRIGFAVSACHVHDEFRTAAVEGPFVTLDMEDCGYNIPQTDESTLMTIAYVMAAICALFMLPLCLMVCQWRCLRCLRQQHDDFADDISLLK

The target of the first assay is T1, Beta-secretase 1 (Homo sapiens, UniProt P56817). The assay is described as follows: Inhibition of BACE1 in HEK293 cells transfected with human betaAPP695 mutant assessed as inhibition of amyloid beta (1 to 40) production after 24 hrs by ELISA. It is filed as cell-based. The gist of the method:
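HEK293 cells stably carrying APP695 with Swedish double mutation, grown in DMEM plus 10% heat-inactivated FBS. Compounds added at seeding at several concentrations, 24 h at 37 °C, 5% CO2. Secreted Aβ1-40 in conditioned medium quantified by colorimetric sandwich ELISA.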
For `C[C@@H](NC(=O)c1cc(C(=O)N[C@@H](Cc2ccccc2)[C@H](O)CNC2CCN(Cc3ccccc3)CC2)cc(N(C)S(C)(=O)=O)c1)c1ccccc1`, the pIC50 is 7.26.

As to `C[C@@H](NC(=O)c1cc(C(=O)N[C@H](CO)Cc2ccccc2)cc(N(C)S(C)(=O)=O)c1)c1ccc(F)cc1`, the pIC50 is > 6.00.

On to `CC(C)C[C@H](NC(=O)c1cc(C(=O)N[C@H](C)c2ccc(F)cc2)cc(N(C)S(C)(=O)=O)c1)[C@@H](O)C[C@@H](C)C(=O)NC1CCN(Cc2ccccc2)CC1`, for which the pIC50 is > 6.00.

Take `CC(C)C[C@H](NC(=O)c1cc(C(=O)N[C@H](C)c2ccccc2)cc(N(C)S(C)(=O)=O)c1)[C@@H](O)C[C@@H](C)C(=O)NC1CCN(Cc2ccccc2)CC1`: the pIC50 is > 6.00.

As for `C[C@@H](NC(=O)c1cc(C(=O)N[C@@H](Cc2ccccc2)[C@H](O)CNCCC2CCN(Cc3ccccc3)CC2)cc([N+](=O)[O-])c1)c1ccc(F)cc1`, the pIC50 was > 6.00.

Take `C[C@@H](NC(=O)c1cc(C(=O)N[C@@H](Cc2ccccc2)C(O)C(=O)NCC2CCN(Cc3ccccc3)CC2)cc(N(C)S(C)(=O)=O)c1)c1ccccc1` (mixture of isomers): the pIC50 is > 6.00.

With `C[C@@H](NC(=O)c1cc(C(=O)N[C@@H](Cc2ccccc2)[C@H](O)CNCCC2CCN(Cc3ccccc3)CC2)cc(N(C)S(C)(=O)=O)c1)c1ccccc1`, the negative-log IC50 (pIC50) was 7.01.

Turning to `C[C@@H](NC(=O)c1cc(C(=O)N[C@@H](Cc2ccccc2)C(O)C(=O)NCCC2CCN(Cc3ccccc3)CC2)cc(N(C)S(C)(=O)=O)c1)c1ccc(F)cc1` (mixture of isomers), the negative-log IC50 (pIC50) is > 6.00.

On to `CCCN(CCC)C(=O)c1cc(C(=O)N[C@@H](Cc2ccccc2)[C@H](O)CNCCC2CCN(Cc3ccccc3)CC2)cc([N+](=O)[O-])c1`, for which the pIC50 is > 6.00.

On to `CC(C)C[C@H](NC(=O)c1cc(C(=O)N[C@H](C)c2ccc(F)cc2)cc(N(C)S(C)(=O)=O)c1)[C@@H](O)C[C@@H](C)C(=O)NCC1CCN(Cc2ccccc2)CC1`, for which the pIC50 is > 6.00.

In the case of `CCCN(CCC)C(=O)c1cc(C(=O)N[C@@H](Cc2ccccc2)[C@H](O)CNCCC2CCN(Cc3ccccc3)CC2)cc(N(C)S(C)(=O)=O)c1`, the pIC50 is > 6.00.

For `CC(C)C[C@H](NC(=O)c1cc(C(=O)N[C@H](C)c2ccccc2)cc(N(C)S(C)(=O)=O)c1)[C@@H](O)C[C@@H](C)C(=O)NN1CCN(Cc2ccccc2)CC1`, the pIC50 is > 6.00.

Consider `CCCN(CCC)C(=O)c1cc(C(=O)N[C@@H](Cc2ccccc2)C(O)C(=O)NCC2CCN(Cc3ccccc3)CC2)cc([N+](=O)[O-])c1` (mixture of isomers), for which the pIC50 was > 6.00.

For the compound `C[C@@H](NC(=O)c1cc(C(=O)N[C@@H](Cc2ccccc2)[C@H](O)CNCC2CCN(Cc3ccccc3)CC2)cc(N(C)S(C)(=O)=O)c1)c1ccc(F)cc1`, the pIC50 was > 6.00.

As for `C[C@@H](NC(=O)c1cccc(C(=O)N[C@@H](Cc2ccccc2)[C@H](O)CNCCC2CCN(Cc3ccccc3)CC2)c1)c1ccc(F)cc1`, the pIC50 is > 6.00.

With `CC(C)C[C@H](NC(=O)c1cc(C(=O)N[C@H](C)c2ccc(F)cc2)cc(N(C)S(C)(=O)=O)c1)[C@@H](O)C[C@@H](C)C(=O)NN1CCN(Cc2ccccc2)CC1`, the pIC50 was > 6.00.

On to `CCCN(CCC)C(=O)c1cc(C(=O)N[C@@H](Cc2ccccc2)C(O)C(=O)NC2CCN(Cc3ccccc3)CC2)cc([N+](=O)[O-])c1` (mixture of isomers), for which the pIC50 is > 6.00.

Consider `C[C@@H](NC(=O)c1cc(C(=O)N[C@@H](Cc2ccccc2)[C@H](O)CNCCC2CCN(Cc3ccccc3)CC2)cc([N+](=O)[O-])c1)c1ccccc1`, for which the negative logarithm of the IC50 (pIC50) is > 6.00.

Consider `C[C@@H](NC(=O)c1cc(C(=O)N[C@@H](Cc2ccccc2)[C@H](O)CNCC2CCN(Cc3ccccc3)CC2)cc(N(C)S(C)(=O)=O)c1)c1ccccc1`, for which the pIC50 was > 6.00.

`C[C@@H](NC(=O)c1cc(C(=O)N[C@@H](Cc2ccccc2)C(O)C(=O)NCC2CCN(Cc3ccccc3)CC2)cc(N(C)S(C)(=O)=O)c1)c1ccc(F)cc1` (mixture of isomers): the pIC50 is > 6.00.

In the case of `CCCN(CCC)C(=O)c1cccc(C(=O)N[C@@H](Cc2ccccc2)[C@H](O)CNCCC2CCN(Cc3ccccc3)CC2)c1`, the negative-log IC50 (pIC50) is > 6.00.

As for `C[C@@H](NC(=O)c1cc(C(=O)N[C@@H](Cc2ccccc2)[C@H](O)CNCCC2CCN(Cc3ccccc3)CC2)cc(N(C)S(C)(=O)=O)c1)c1ccc(F)cc1`, the negative-log IC50 (pIC50) was > 6.00.

As to `CCCN(CCC)C(=O)c1cc(C(=O)N[C@@H](Cc2ccccc2)C(O)C(=O)NCCC2CCN(Cc3ccccc3)CC2)cc([N+](=O)[O-])c1` (mixture of isomers), the pIC50 was > 6.00.

In the case of `C[C@@H](NC(=O)c1cc(C(=O)N[C@@H](Cc2ccccc2)C(O)C(=O)NC2CCN(Cc3ccccc3)CC2)cc(N(C)S(C)(=O)=O)c1)c1ccc(F)cc1` (mixture of isomers), the pIC50 is > 6.00.

Take `C[C@@H](NC(=O)c1cccc(C(=O)N[C@@H](Cc2ccccc2)[C@H](O)CNCCC2CCN(Cc3ccccc3)CC2)c1)c1ccccc1`: the pIC50 was > 6.00.

As for `C[C@@H](NC(=O)c1cc(C(=O)N[C@@H](Cc2ccccc2)[C@H](O)CNC2CCN(Cc3ccccc3)CC2)cc(N(C)S(C)(=O)=O)c1)c1ccc(F)cc1`, the negative logarithm of the IC50 (pIC50) is > 6.00.

Take `CC(C)C[C@H](NC(=O)c1cc(C(=O)N[C@H](C)c2ccc(F)cc2)cc(N(C)S(C)(=O)=O)c1)[C@@H](O)C[C@@H](C)C(=O)NCCC1CCN(Cc2ccccc2)CC1`: the pIC50 is > 6.00.

Take `C[C@@H](NC(=O)c1cc(C(=O)N[C@@H](Cc2ccccc2)C(O)C(=O)NCCC2CCN(Cc3ccccc3)CC2)cc(N(C)S(C)(=O)=O)c1)c1ccccc1` (mixture of isomers): the pIC50 is > 6.00.

As to `C[C@@H](NC(=O)c1cc(C(=O)N[C@@H](Cc2ccccc2)C(O)C(=O)NC2CCN(Cc3ccccc3)CC2)cc(N(C)S(C)(=O)=O)c1)c1ccccc1` (mixture of isomers), the pIC50 is > 6.00.

Another assay has as its system Mus musculus. The assay is described as follows: Decrease in amyloid beta (1 to 40) production in transgenic mouse transfected with human APP695 Swedish double mutant at 8 nmol, intracerebroventricularly after 4 hrs by ELISA relative to control. Type of assay: functional. Also noted: scale not given: the % may be the effect or the level left. Summed up: (§1)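 The vehicle control was distilled H2O. After 4 h, hemispheres were isolated on ice and Aβ1-40 was measured by colorimetric human Aβ1-40 ELISA against vehicle-treated mice. Data are means ± SD; independent t-test.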
On the technique in general: ELISA stands for enzyme-linked immunosorbent assay.
`C[C@@H](NC(=O)c1cc(C(=O)N[C@@H](Cc2ccccc2)[C@H](O)CNCCC2CCN(Cc3ccccc3)CC2)cc(N(C)S(C)(=O)=O)c1)c1ccccc1` displayed an Activity of 29%.

For a further assay, the system named is Mus musculus. The assay is described as follows: Decrease in amyloid beta (1 to 40) production in transgenic mouse transfected with human APP695 Swedish double mutant at 10 nmol, intracerebroventricularly after 4 hrs by ELISA relative to control. Type of assay: functional. More on the design: scale not given: the % may be the effect or the level left. Summed up: as §1
For `C[C@@H](NC(=O)c1cc(C(=O)N[C@@H](Cc2ccccc2)[C@H](O)CNC2CCN(Cc3ccccc3)CC2)cc(N(C)S(C)(=O)=O)c1)c1ccccc1`, the Activity stood at 23%.

A further assay addresses T1, Beta-secretase 1. The assay is described as follows: Inhibition of human recombinant C-terminal histidine-tagged BACE1 expressed in baculovirus-infected insect cells by FRET assay.
In the case of `C[C@@H](NC(=O)c1cc(C(=O)N[C@@H](Cc2ccccc2)[C@H](O)CNC2CCN(Cc3ccccc3)CC2)cc(N(C)S(C)(=O)=O)c1)c1ccccc1`, the pIC50 was 6.29.

On to `C[C@@H](NC(=O)c1cc(C(=O)N[C@H](CO)Cc2ccccc2)cc(N(C)S(C)(=O)=O)c1)c1ccc(F)cc1`, for which the pIC50 was 6.34.

For the compound `CC(C)C[C@H](NC(=O)c1cc(C(=O)N[C@H](C)c2ccc(F)cc2)cc(N(C)S(C)(=O)=O)c1)[C@@H](O)C[C@@H](C)C(=O)NC1CCN(Cc2ccccc2)CC1`, the pIC50 was 5.82.

Consider `CC(C)C[C@H](NC(=O)c1cc(C(=O)N[C@H](C)c2ccccc2)cc(N(C)S(C)(=O)=O)c1)[C@@H](O)C[C@@H](C)C(=O)NC1CCN(Cc2ccccc2)CC1`, for which the pIC50 is 5.81.

In the case of `C[C@@H](NC(=O)c1cc(C(=O)N[C@@H](Cc2ccccc2)[C@H](O)CNCCC2CCN(Cc3ccccc3)CC2)cc([N+](=O)[O-])c1)c1ccc(F)cc1`, the pIC50 is 5.57.

`C[C@@H](NC(=O)c1cc(C(=O)N[C@@H](Cc2ccccc2)[C@H](O)CNCCC2CCN(Cc3ccccc3)CC2)cc(N(C)S(C)(=O)=O)c1)c1ccccc1`: the pIC50 is 6.25.

On to `CC(C)C[C@H](NC(=O)c1cc(C(=O)N[C@H](C)c2ccc(F)cc2)cc(N(C)S(C)(=O)=O)c1)[C@@H](O)C[C@@H](C)C(=O)NCC1CCN(Cc2ccccc2)CC1`, for which the pIC50 is 6.21.

Regarding `CCCN(CCC)C(=O)c1cc(C(=O)N[C@@H](Cc2ccccc2)[C@H](O)CNCCC2CCN(Cc3ccccc3)CC2)cc(N(C)S(C)(=O)=O)c1`, the negative logarithm of the IC50 (pIC50) is 5.62.

For the compound `C[C@@H](NC(=O)c1cc(C(=O)N[C@@H](Cc2ccccc2)[C@H](O)CNCC2CCN(Cc3ccccc3)CC2)cc(N(C)S(C)(=O)=O)c1)c1ccc(F)cc1`, the pIC50 is 5.49.

Take `C[C@@H](NC(=O)c1cc(C(=O)N[C@@H](Cc2ccccc2)[C@H](O)CNCCC2CCN(Cc3ccccc3)CC2)cc([N+](=O)[O-])c1)c1ccccc1`: the pIC50 is 5.15.

Consider `C[C@@H](NC(=O)c1cc(C(=O)N[C@@H](Cc2ccccc2)[C@H](O)CNCC2CCN(Cc3ccccc3)CC2)cc(N(C)S(C)(=O)=O)c1)c1ccccc1`, for which the negative-log IC50 (pIC50) was 5.40.

As to `C[C@@H](NC(=O)c1cc(C(=O)N[C@@H](Cc2ccccc2)[C@H](O)CNCCC2CCN(Cc3ccccc3)CC2)cc(N(C)S(C)(=O)=O)c1)c1ccc(F)cc1`, the pIC50 was 6.65.

As to `C[C@@H](NC(=O)c1cc(C(=O)N[C@@H](Cc2ccccc2)[C@H](O)CNC2CCN(Cc3ccccc3)CC2)cc(N(C)S(C)(=O)=O)c1)c1ccc(F)cc1`, the pIC50 was 6.11.

Regarding `CC(C)C[C@H](NC(=O)c1cc(C(=O)N[C@H](C)c2ccc(F)cc2)cc(N(C)S(C)(=O)=O)c1)[C@@H](O)C[C@@H](C)C(=O)NCCC1CCN(Cc2ccccc2)CC1`, the pIC50 was 5.87.

Another assay has as its system PC-12. The assay is described as follows: Cell protective activity against H2O2-induced cell injury in rat PC12 cells assessed as cell viability at 1 to 10 uM pretreated for 2 hrs measured after 24 hrs by MTT assay. It is filed as functional, cell-based. The gist of the method:
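PC12 cells seeded at 1 × 10^5 cells per mL in DMEM with 10% heat-inactivated bovine calf serum, used 24 h later. Compounds dissolved in 2% DMSO then diluted in PBS; 2 h pretreatment, H2O2 for 30 min, then fresh phenol red-free DMEM. Viability by MTT reduction 24 h later, absorbance 570 and 630 nm. Means ± SD, one-way ANOVA with Duncan's test.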
For orientation: Tetrazolium assays rely on reduction of a dye to a coloured formazan, in cell work by metabolically active cells.
As to `C[C@@H](NC(=O)c1cc(C(=O)N[C@@H](Cc2ccccc2)[C@H](O)CNC2CCN(Cc3ccccc3)CC2)cc(N(C)S(C)(=O)=O)c1)c1ccccc1`, the outcome was Active.

With `C[C@@H](NC(=O)c1cc(C(=O)N[C@@H](Cc2ccccc2)[C@H](O)CNCCC2CCN(Cc3ccccc3)CC2)cc(N(C)S(C)(=O)=O)c1)c1ccccc1`, the result was Active.
